These results are taken from ChEMBL document CHEMBL4823317, “Synthesis, in vitro cytotoxicity and biological evaluation of twenty novel 1,3-benzenedisulfonyl piperazines as antiplatelet agents” (Bioorg Med Chem, 2021).

pIC50: −log10 of the molar value.

In one series the test system is Blood. The experiment in a line: Anti-platelet aggregation activity in rabbit venous blood assessed as inhibition of ADP-induced aggregation at 1.3 uM pre-treated for 2 mins followed by ADP addition by Born turbidimetric method relative to control. The series is classed as functional. The conditions noted are these: Oryctolagus cuniculus. In outline:
(§1)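 Platelet-rich plasma from male rabbit (2–3 kg) ear-vein blood, citrate anticoagulated (3.8%, 9:1), spun 1000 rpm 10 min at room temperature; platelet-poor plasma (3000 rpm 10 min) as blank. Compound at 1.3 µM, from DMSO solution (DMSO 0.5% v/v vehicle control), preincubated 2 min in PRP before inducer. Inhibition% = (1 − D/S) × 100, where S is aggregation with solvent.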
`CCOc1ccc(S(=O)(=O)N2CCN(c3ccccc3F)CC2)cc1S(=O)(=O)N1CCN(c2ccccc2F)CC1`: the inhibition at 1.3 µM worked out at 21%.

As for `COc1ccc(S(=O)(=O)N2CCN(C)CC2)cc1S(=O)(=O)N1CCN(C)CC1`, the inhibition at 1.3 µM amounted to 38.2%.

Turning to `CCOc1ccc(S(=O)(=O)N2CCN(c3ccccc3OC)CC2)cc1S(=O)(=O)N1CCN(c2ccccc2OC)CC1`, the inhibition at 1.3 µM is 25.5%.

As for `CCN1CCN(S(=O)(=O)c2ccc(OC)c(S(=O)(=O)N3CCN(CC)CC3)c2)CC1`, the inhibition at 1.3 µM came to 24.3%.

With `CCOc1ccc(S(=O)(=O)N2CCN(CC)CC2)cc1S(=O)(=O)N1CCN(CC)CC1`, the inhibition at 1.3 µM came out at 28.8%.

`COc1ccccc1N1CCN(S(=O)(=O)c2ccc(OC)c(S(=O)(=O)N3CCN(c4ccccc4OC)CC3)c2)CC1`: the inhibition at 1.3 µM was 28.7%.

`CCOc1ccc(S(=O)(=O)N2CCN(c3ccc(C)cc3)CC2)cc1S(=O)(=O)N1CCN(c2ccc(C)cc2)CC1`: the inhibition at 1.3 µM was 43.6%.

Regarding `COc1ccc(S(=O)(=O)N2CCN(c3ccccc3C)CC2)cc1S(=O)(=O)N1CCN(c2ccccc2C)CC1`, the inhibition at 1.3 µM was found to be 38.9%.

In the case of `CCOc1ccc(S(=O)(=O)N2CCN(C)CC2)cc1S(=O)(=O)N1CCN(C)CC1`, the inhibition at 1.3 µM stood at 24.5%.

For the molecule `COc1ccc(S(=O)(=O)N2CCN(C(C)C)CC2)cc1S(=O)(=O)N1CCN(C(C)C)CC1`, the inhibition at 1.3 µM came out at 28.4%.

In the case of `COc1ccc(S(=O)(=O)N2CCN(c3ccccc3)CC2)cc1S(=O)(=O)N1CCN(c2ccccc2)CC1`, the inhibition at 1.3 µM amounted to 27.9%.

The next series relates to Blood. As to the kind of experiment: Anti-platelet aggregation activity in rabbit venous blood assessed as inhibition of ADP-induced aggregation pre-treated for 2 mins followed by ADP addition by Born turbidimetric method. The series is classed as functional, tissue-based. Particulars: Oryctolagus cuniculus. In outline: (§2)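 Rabbit PRP Born turbidimetry with the same 2 min compound preincubation. ADP or arachidonic acid as inducer. Compounds tested at 1.3, 0.65 and 0.325 µM. Inhibition% = (1 − D/S) × 100 versus the solvent control, and IC50 calculated from these inhibition rates.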
With `COc1ccc(S(=O)(=O)N2CCN(C)CC2)cc1S(=O)(=O)N1CCN(C)CC1`, the pIC50 is 6.01.

With `CCOc1ccc(S(=O)(=O)N2CCN(c3ccc(C)cc3)CC2)cc1S(=O)(=O)N1CCN(c2ccc(C)cc2)CC1`, the pIC50 is 6.14.

Regarding `COc1ccc(S(=O)(=O)N2CCN(c3ccccc3C)CC2)cc1S(=O)(=O)N1CCN(c2ccccc2C)CC1`, the pIC50 is 6.02.

The subject of the next series is Blood. As to the kind of experiment: Anti-platelet aggregation activity in rabbit venous blood assessed as inhibition of arachidonic acid-induced aggregation at 1.3 uM pre-treated for 2 mins followed by ADP addition by Born turbidimetric method relative to control. In kind it is functional. The conditions noted are these: Oryctolagus cuniculus. In outline:
as §1
For the molecule `CCOc1ccc(S(=O)(=O)N2CCN(c3ccccc3F)CC2)cc1S(=O)(=O)N1CCN(c2ccccc2F)CC1`, the inhibition at 1.3 µM amounted to 25.8%.

On to `COc1ccc(S(=O)(=O)N2CCN(C)CC2)cc1S(=O)(=O)N1CCN(C)CC1`, for which the inhibition at 1.3 µM stood at 29.5%.

In the case of `CCOc1ccc(S(=O)(=O)N2CCN(c3ccccc3OC)CC2)cc1S(=O)(=O)N1CCN(c2ccccc2OC)CC1`, the inhibition at 1.3 µM is 23.1%.

With `CCN1CCN(S(=O)(=O)c2ccc(OC)c(S(=O)(=O)N3CCN(CC)CC3)c2)CC1`, the inhibition at 1.3 µM stood at 22.4%.

In the case of `CCOc1ccc(S(=O)(=O)N2CCN(CC)CC2)cc1S(=O)(=O)N1CCN(CC)CC1`, the inhibition at 1.3 µM amounted to 29.9%.

As for `COc1ccccc1N1CCN(S(=O)(=O)c2ccc(OC)c(S(=O)(=O)N3CCN(c4ccccc4OC)CC3)c2)CC1`, the inhibition at 1.3 µM was determined as 28.1%.

For the molecule `CCOc1ccc(S(=O)(=O)N2CCN(c3ccc(C)cc3)CC2)cc1S(=O)(=O)N1CCN(c2ccc(C)cc2)CC1`, the inhibition at 1.3 µM was found to be 43%.

With `COc1ccc(S(=O)(=O)N2CCN(c3ccccc3C)CC2)cc1S(=O)(=O)N1CCN(c2ccccc2C)CC1`, the inhibition at 1.3 µM came to 36.9%.

Consider `CCOc1ccc(S(=O)(=O)N2CCN(C)CC2)cc1S(=O)(=O)N1CCN(C)CC1`, for which the inhibition at 1.3 µM stood at 18.1%.

Take `COc1ccc(S(=O)(=O)N2CCN(C(C)C)CC2)cc1S(=O)(=O)N1CCN(C(C)C)CC1`: the inhibition at 1.3 µM was 27.1%.

Regarding `COc1ccc(S(=O)(=O)N2CCN(c3ccccc3)CC2)cc1S(=O)(=O)N1CCN(c2ccccc2)CC1`, the inhibition at 1.3 µM turned out to be 15.7%.

In another series the test system is Blood. As to the kind of experiment: Anti-platelet aggregation activity in rabbit venous blood assessed as inhibition of arachidonic acid-induced aggregation pre-treated for 2 mins followed by ADP addition by Born turbidimetric method. The series is classed as functional, tissue-based. Particulars: Oryctolagus cuniculus. In outline:
as §2
For the molecule `CCOc1ccc(S(=O)(=O)N2CCN(c3ccc(C)cc3)CC2)cc1S(=O)(=O)N1CCN(c2ccc(C)cc2)CC1`, the pIC50 was 6.59.

In the case of `COc1ccc(S(=O)(=O)N2CCN(c3ccccc3C)CC2)cc1S(=O)(=O)N1CCN(c2ccccc2C)CC1`, the pIC50 is 6.44.

The subject of a further series is Blood. The experiment in a line: Anti-platelet aggregation activity in rabbit venous blood assessed as inhibition of collagen-induced aggregation at 1.3 uM pre-treated for 2 mins followed by ADP addition by Born turbidimetric method relative to control. In kind it is functional. Particulars: Oryctolagus cuniculus. The method in brief:
as §1
As for `CCOc1ccc(S(=O)(=O)N2CCN(c3ccccc3F)CC2)cc1S(=O)(=O)N1CCN(c2ccccc2F)CC1`, the inhibition at 1.3 µM came to 50.3%.

On to `COc1ccc(S(=O)(=O)N2CCN(C)CC2)cc1S(=O)(=O)N1CCN(C)CC1`, for which the inhibition at 1.3 µM amounted to 52.6%.

Consider `CCOc1ccc(S(=O)(=O)N2CCN(c3ccccc3OC)CC2)cc1S(=O)(=O)N1CCN(c2ccccc2OC)CC1`, for which the inhibition at 1.3 µM came out at 25.2%.

Take `CCN1CCN(S(=O)(=O)c2ccc(OC)c(S(=O)(=O)N3CCN(CC)CC3)c2)CC1`: the inhibition at 1.3 µM is 42.6%.

On to `CCOc1ccc(S(=O)(=O)N2CCN(CC)CC2)cc1S(=O)(=O)N1CCN(CC)CC1`, for which the inhibition at 1.3 µM turned out to be 41.7%.

Turning to `COc1ccccc1N1CCN(S(=O)(=O)c2ccc(OC)c(S(=O)(=O)N3CCN(c4ccccc4OC)CC3)c2)CC1`, the inhibition at 1.3 µM is 27.6%.

In the case of `CCOc1ccc(S(=O)(=O)N2CCN(c3ccc(C)cc3)CC2)cc1S(=O)(=O)N1CCN(c2ccc(C)cc2)CC1`, the inhibition at 1.3 µM is 28.5%.

Regarding `COc1ccc(S(=O)(=O)N2CCN(c3ccccc3C)CC2)cc1S(=O)(=O)N1CCN(c2ccccc2C)CC1`, the inhibition at 1.3 µM is 32.1%.

Take `CCOc1ccc(S(=O)(=O)N2CCN(C)CC2)cc1S(=O)(=O)N1CCN(C)CC1`: the inhibition at 1.3 µM was determined as 29.5%.

In the case of `COc1ccc(S(=O)(=O)N2CCN(C(C)C)CC2)cc1S(=O)(=O)N1CCN(C(C)C)CC1`, the inhibition at 1.3 µM is 49.4%.

As for `COc1ccc(S(=O)(=O)N2CCN(c3ccccc3)CC2)cc1S(=O)(=O)N1CCN(c2ccccc2)CC1`, the inhibition at 1.3 µM is 20.4%.

Tested on in the next series: not listed separately
The experiment in a line: Cytotoxicity against mouse L929 cells assessed as cell survival at 10 uM incubated for 48 hrs by CCK-8 assay relative to control. In kind it is cell-based. The conditions noted are these: read-out: Activity. In outline:
(§3)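 L929 mouse fibroblasts seeded at 10,000 cells/well in RPMI-1640 and allowed to attach 24 h at 37 °C. Compounds then added at 10 and 100 µM for 48 h at 37 °C. Medium replaced with fresh medium, CCK-8 added, 30 min further incubation, absorbance read at 450 nm. Viability = Abs(test)/Abs(control) × 100%.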
`CCOc1ccc(S(=O)(=O)N2CCN(c3ccccc3F)CC2)cc1S(=O)(=O)N1CCN(c2ccccc2F)CC1`: the viability at 48 h, 10 µM was 70.4%.

Take `COc1ccc(S(=O)(=O)N2CCN(C)CC2)cc1S(=O)(=O)N1CCN(C)CC1`: the viability at 48 h, 10 µM was 77.8%.

Take `CCOc1ccc(S(=O)(=O)N2CCN(c3ccc(C)cc3)CC2)cc1S(=O)(=O)N1CCN(c2ccc(C)cc2)CC1`: the viability at 48 h, 10 µM was 51.8%.

Tested on in another series: not listed separately
The experiment in a line: Cytotoxicity against mouse L929 cells assessed as cell survival at 100 uM incubated for 48 hrs by CCK-8 assay relative to control. In kind it is cell-based. Particulars: read-out: Activity. In outline: as §3
Consider `CCOc1ccc(S(=O)(=O)N2CCN(c3ccccc3F)CC2)cc1S(=O)(=O)N1CCN(c2ccccc2F)CC1`, for which the viability at 48 h, 100 µM was determined as 3.7%.

For `COc1ccc(S(=O)(=O)N2CCN(C)CC2)cc1S(=O)(=O)N1CCN(C)CC1`, the viability at 48 h, 100 µM amounted to 33.3%.

Consider `CCOc1ccc(S(=O)(=O)N2CCN(c3ccc(C)cc3)CC2)cc1S(=O)(=O)N1CCN(c2ccc(C)cc2)CC1`, for which the viability at 48 h, 100 µM came to 7.4%.
